Experimental data published in ChEMBL document CHEMBL1141128, “Structure-activity relationship study on a simple cationic peptide motif for cellular delivery of antisense peptide nucleic acid” (J Med Chem, 2005).
Starred links: 1 amine or outer side, 2 acyl side, 3 side chain; linkers in the order of their positions; H or OH if unused. Non-standard residues stand in square brackets, D forms with d. Residues, ends and D or L forms follow the SMILES beside them. Lys(Me2) = CN(C)CCCC[C@H](N)C(=O)O; hArg = N=C(N)NCCCC[C@H](N)C(=O)O; X1 = NCCCC(CC(=O)[*:2])N[*:1]

Tests used:
CD40 mRNA [1] = assay: […] CD40 expression in BCL1 cells treated with 3 uM peptide nucleic acid (PNA)conjugate; n=3; assay type: functional, cell-based; details: Mus musculus
Method in brief: (§1)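 Mouse BCL1 cells in DMEM with 10% FBS, given conjugate at 1, 3 or 10 μM by free uptake (no transfection agent) for 3 days. Cells trypsinised and stained 1 h with FITC anti-CD40 (HM40-3) or isotype control, then surface CD40 read by flow cytometry. Results are % untreated control, mean ± SD, n = 3.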

CD40 mRNA [2] = assay: […] CD40 expression in BCL1 cells treated with 10 uM peptide nucleic acid (PNA)conjugate; n=3; assay type: functional, cell-based; details: Mus musculus; method in brief: as §1
[3] = Half-life of the conjugate when treated with 25% murine serum for enzymatic stability; No degradation observed within the period of time indicated; assay type: ADME; details: mouse
Method in brief: (§2)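 Conjugates at 20 μM in 10% FBS RPMI 1640 medium or 25% mouse serum (Hepes-stabilised, diluted in PBS, pH 7.1–7.4), incubated at 37 °C. Sampled to 168 h (FBS) or 48 h (serum); proteins precipitated with 10% DCA, PNA 6mer internal standard added. Analysed by C3 RP-HPLC at 60 °C; t1/2 from normalised full-length peak area versus time.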

BCL1 [4] = assay: Inhibitory concentration against BCL1 cell proliferation in WST-1 assay; Range 10-20; assay type: functional, Mus musculus
Method in brief: (§3)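 BCL1 cells, 2000 per well, grown in DMEM with 10% FBS at 37 °C and 5% CO2. Exposed to conjugate for 3 days, then viable cells read by WST-1 absorbance at 450 nm. Value is the concentration at which absorbance fell below 50% of untreated control; triplicates.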

CD40 mRNA [5] = assay: […] CD40 expression in BCL1 cells treated with 1 uM peptide nucleic acid (PNA)conjugate; n=3; assay type: functional, cell-based; details: Mus musculus; method in brief: as §1
[6] = Half-life of the conjugate when treated with 10% foetal bovine serum for enzymatic stability; assay type: ADME, Bos taurus; details: cattle; method in brief: as §2
BCL1 [7] = assay: Inhibitory concentration against BCL1 cell proliferation in WST-1 assay; Range 5-10; assay type: functional, Mus musculus; method in brief: as §3
[8] = Half-life of the conjugate when treated with 25% murine serum for enzymatic stability; No data available; assay type: ADME; details: mouse; method in brief: as §2
BCL1 [9] = assay: Inhibitory concentration against BCL1 cell proliferation in WST-1 assay; assay type: functional, Mus musculus; method in brief: as §3
[10] = Half-life of the conjugate when treated with 25% murine serum for enzymatic stability; Range 2-3 h; assay type: ADME; details: mouse; method in brief: as §2
[11] = Half-life of the conjugate when treated with 25% murine serum for enzymatic stability; assay type: ADME; details: mouse; method in brief: as §2

| Structure (SMILES) | half-life [3] | half-life [6] | T1/2 [8] | half-life [10] | half-life [11] | UTC (CD40 mRNA [1]) | UTC (CD40 mRNA [2]) | IC50 (BCL1 [4]) | UTC (CD40 mRNA [5]) | Cell viability (BCL1 [7]) | IC50 for cell proliferation (BCL1 [9]) |
| --- | --- | --- | --- | --- | --- | --- | --- | --- | --- | --- | --- |
| NCCCC[C@@H](C=O)NC(=O)[C@H](CCCCN)NC(=O)[C@H](CCCCN)NC(=O)CC(CCCN)NC(=O)[C@H](CCCCN)NC(=O)[C@H](CCCCN)NC(=O)CC(CCCN)NC(=O)[C@H](CCCCN)NC(=O)[C@@H](N)CCCCN (stereo partly specified) (H-KK[X1]KK[X1]KKK-aldehyde) | – | > 7 days | No data available | – | – | 82% | 61% | – | 98% | 10 µM | – |
| N=C(N)NCCC[C@H](NC(=O)[C@H](CCCNC(=N)N)NC(=O)[C@H](CCCNC(=N)N)NC(=O)[C@H](CCCNC(=N)N)NC(=O)[C@H](CCCNC(=N)N)NC(=O)[C@H](CCCNC(=N)N)NC(=O)[C@H](CCCNC(=N)N)NC(=O)[C@@H](N)CCCNC(=N)N)C(=O)N[C@H](C=O)CCCCN (H-RRRRRRRRK-aldehyde) | – | 0.833 days | – | 180 min | – | 81% | 60% | – | 102% | – | >20 µM |
| NCCCC[C@@H](C=O)NC(=O)CC(CCCN)NC(=O)CC(CCCN)NC(=O)CC(CCCN)NC(=O)CC(CCCN)NC(=O)CC(CCCN)NC(=O)CC(CCCN)NC(=O)CC(CCCN)NC(=O)CC(N)CCCN (stereo partly specified) | – | > 7 days | – | – | > 2880 min | 81% | 66% | – | 94% | 10 µM | – |

The next lines start with results.

| half-life [3] | half-life [6] | T1/2 [8] | half-life [10] | half-life [11] | Structure (SMILES) | UTC (CD40 mRNA [1]) | UTC (CD40 mRNA [2]) | IC50 (BCL1 [4]) | UTC (CD40 mRNA [5]) | Cell viability (BCL1 [7]) | IC50 for cell proliferation (BCL1 [9]) |
| --- | --- | --- | --- | --- | --- | --- | --- | --- | --- | --- | --- |
| > 2880 min | > 7 days | – | – | – | NCCCC[C@@H](C=O)NC(=O)[C@@H](CCCCN)NC(=O)[C@@H](CCCCN)NC(=O)[C@@H](CCCCN)NC(=O)[C@@H](CCCCN)NC(=O)[C@@H](CCCCN)NC(=O)[C@@H](CCCCN)NC(=O)[C@@H](CCCCN)NC(=O)[C@H](N)CCCCN | 81% | 54% | 20 µM | 97% | – | – |
| – | > 7 days | No data available | – | – | CN(C)CCCC[C@H](NC(=O)[C@H](CCCCN(C)C)NC(=O)[C@H](CCCCN)NC(=O)[C@H](CCCCN(C)C)NC(=O)[C@H](CCCCN(C)C)NC(=O)[C@H](CCCCN)NC(=O)[C@H](CCCCN(C)C)NC(=O)[C@@H](N)CCCCN(C)C)C(=O)N[C@H](C=O)CCCCN (H-[Lys(Me2)][Lys(Me2)]K[Lys(Me2)][Lys(Me2)]K[Lys(Me2)][Lys(Me2)]K-aldehyde) | 89% | 63% | – | 91% | – | >20 µM |
| – | > 7 days | No data available | – | – | NCCCC[C@@H](C=O)NC(=O)[C@H](CCCCN)NC(=O)[C@H](CCCCN)NC(=O)[C@H](CCCCN=C(N)N)NC(=O)[C@H](CCCCN)NC(=O)[C@H](CCCCN)NC(=O)[C@H](CCCCN=C(N)N)NC(=O)[C@H](CCCCN)NC(=O)[C@@H](N)CCCCN (H-KK[hArg]KK[hArg]KKK-aldehyde) | 75% | 36% | – | 92% | – | 10 µM |
